According to ChEMBL document CHEMBL5370658, “Development of First-in-Class Dual Sirt2/HDAC6 Inhibitors as Molecular Tools for Dual Inhibition of Tubulin Deacetylation” (J Med Chem, 2023):
Active and inactive are the calls of the source. No cut-off for these calls is given here.

What was measured:
PC-3M-luc = test: Cytotoxicity against human PC-3M-luc cells assessed as reduction in cell viability incubated for 72 hrs by MTS assay; type: functional, cell-based
Outline: (§1)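 Cell viability EC50 from at least two independent experiments, each run in triplicate. Results are compared by t-test.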

[1] = target: Histone deacetylase 5 (Homo sapiens) (UniProt Q9UQL6); test: Inhibition of HDAC5 (unknown origin) using Abz-SRGGK(STFA)FRR-NH2 as substrate at 6 to 20000 nM preincubated for 5 mins followed by substrate addition and measured every 30 secs for 30 mins by continuous fluorescence based assay; conditions: dose 6-20000 nM, time 35.0 min
Outline: (§2)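 Continuous fluorescence assay in 20 mM HEPES pH 7.4, 140 mM NaCl, 10 mM KCl, 1 mM TCEP, 0.2 mg/mL BSA, 3% DMSO final. Enzyme (HDAC4 5 nM, HDAC5 10 nM, HDAC7 5 nM, HDAC9 20 nM) preincubated with inhibitor at room temperature. HDAC10 (5 nM) instead in 20 mM HEPES pH 7.4, 0.5 mg/mL BSA. Initial slope used as activity.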

HGC-27 = test: Cytotoxicity against human HGC-27 cells assessed as reduction in cell viability incubated for 72 hrs by MTS assay; type: functional, cell-based; outline: as §1
[2] = target: T1, Histone deacetylase 7 (Homo sapiens) (UniProt Q8WUI4); test: Inhibition of HDAC7 (unknown origin) using Abz-SRGGK(STFA)FRR-NH2 as substrate at 6 to 20000 nM preincubated for 5 mins followed by substrate addition and measured every 30 secs for 30 mins by continuous fluorescence based assay; conditions: dose 6-20000 nM, time 35.0 min; outline: as §2
T1 sequence (whole entry): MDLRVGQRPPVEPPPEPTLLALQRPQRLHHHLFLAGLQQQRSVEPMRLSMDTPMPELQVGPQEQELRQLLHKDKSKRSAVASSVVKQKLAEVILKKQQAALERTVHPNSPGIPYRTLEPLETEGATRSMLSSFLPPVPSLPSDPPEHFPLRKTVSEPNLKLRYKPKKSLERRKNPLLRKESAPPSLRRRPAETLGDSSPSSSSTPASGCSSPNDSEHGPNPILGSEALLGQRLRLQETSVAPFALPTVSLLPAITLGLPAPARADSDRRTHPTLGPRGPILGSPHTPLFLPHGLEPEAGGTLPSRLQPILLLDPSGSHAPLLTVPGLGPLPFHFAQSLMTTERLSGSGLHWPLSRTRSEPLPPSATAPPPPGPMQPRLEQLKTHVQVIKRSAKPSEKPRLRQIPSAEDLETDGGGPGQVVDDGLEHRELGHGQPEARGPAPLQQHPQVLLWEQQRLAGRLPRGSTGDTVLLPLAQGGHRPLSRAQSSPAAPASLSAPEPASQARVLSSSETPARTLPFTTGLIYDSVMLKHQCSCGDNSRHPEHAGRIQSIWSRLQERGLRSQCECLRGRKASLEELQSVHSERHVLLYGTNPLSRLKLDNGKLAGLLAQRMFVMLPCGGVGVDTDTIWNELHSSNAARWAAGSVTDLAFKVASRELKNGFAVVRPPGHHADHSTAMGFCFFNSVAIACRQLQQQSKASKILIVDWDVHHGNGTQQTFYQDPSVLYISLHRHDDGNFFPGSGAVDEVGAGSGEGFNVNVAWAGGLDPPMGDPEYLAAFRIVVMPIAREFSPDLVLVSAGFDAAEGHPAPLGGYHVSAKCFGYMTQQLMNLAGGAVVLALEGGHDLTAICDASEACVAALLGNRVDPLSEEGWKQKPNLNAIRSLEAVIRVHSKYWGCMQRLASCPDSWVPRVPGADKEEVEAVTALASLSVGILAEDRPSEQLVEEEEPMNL

[3] = target: Histone deacetylase 9 (Homo sapiens) (UniProt Q9UKV0); test: Inhibition of HDAC9 (unknown origin) using Abz-SRGGK(STFA)FRR-NH2 as substrate at 6 to 20000 nM preincubated for 5 mins followed by substrate addition and measured every 30 secs for 30 mins by continuous fluorescence based assay; conditions: dose 6-20000 nM, time 35.0 min; outline: as §2
MCF7 = test: Cytotoxicity against human MCF7 cells assessed as reduction in cell viability incubated for 72 hrs by MTT assay; type: functional, cell-based; outline: as §1
[4] = target: Histone deacetylase 4 (Homo sapiens) (UniProt P56524); test: Inhibition of HDAC4 (unknown origin) using Abz-SRGGK(STFA)FRR-NH2 as substrate at 6 to 20000 nM preincubated for 5 mins followed by substrate addition and measured every 30 secs for 30 mins by continuous fluorescence based assay; conditions: dose 6-20000 nM, time 35.0 min; outline: as §2
W1 Ovarian cancer cell = test: Cytotoxicity against human W1 Ovarian cancer cells assessed as reduction in cell viability incubated for 72 hrs by MTT assay; type: functional, cell-based; outline: as §1

Sequence of Histone deacetylase 9 (Homo sapiens) (Q9UKV0 whole entry): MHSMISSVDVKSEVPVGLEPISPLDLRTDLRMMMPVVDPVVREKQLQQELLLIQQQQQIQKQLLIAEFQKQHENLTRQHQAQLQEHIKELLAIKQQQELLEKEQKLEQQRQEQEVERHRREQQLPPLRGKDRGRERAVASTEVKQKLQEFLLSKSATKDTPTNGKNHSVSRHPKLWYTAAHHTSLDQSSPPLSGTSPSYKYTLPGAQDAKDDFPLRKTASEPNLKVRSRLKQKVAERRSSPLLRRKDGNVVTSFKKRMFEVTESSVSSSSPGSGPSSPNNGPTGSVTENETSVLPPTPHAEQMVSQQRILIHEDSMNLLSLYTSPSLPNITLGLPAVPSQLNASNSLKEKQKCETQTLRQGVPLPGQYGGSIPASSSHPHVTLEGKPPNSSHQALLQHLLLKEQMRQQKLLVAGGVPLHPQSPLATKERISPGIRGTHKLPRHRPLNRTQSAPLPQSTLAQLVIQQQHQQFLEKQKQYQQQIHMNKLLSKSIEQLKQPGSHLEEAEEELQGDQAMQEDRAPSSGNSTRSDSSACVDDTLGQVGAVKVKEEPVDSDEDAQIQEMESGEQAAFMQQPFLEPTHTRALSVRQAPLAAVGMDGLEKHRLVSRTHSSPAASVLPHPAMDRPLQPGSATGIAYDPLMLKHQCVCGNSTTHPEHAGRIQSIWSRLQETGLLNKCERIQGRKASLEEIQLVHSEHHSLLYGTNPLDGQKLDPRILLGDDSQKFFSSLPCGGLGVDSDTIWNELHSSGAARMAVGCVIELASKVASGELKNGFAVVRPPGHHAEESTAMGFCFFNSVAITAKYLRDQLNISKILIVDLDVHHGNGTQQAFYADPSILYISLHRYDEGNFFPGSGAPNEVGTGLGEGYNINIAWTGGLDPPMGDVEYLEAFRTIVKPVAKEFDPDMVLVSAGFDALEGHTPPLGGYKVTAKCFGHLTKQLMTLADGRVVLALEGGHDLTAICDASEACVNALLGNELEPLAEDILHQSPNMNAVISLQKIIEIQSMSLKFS
Sequence of Histone deacetylase 5 (Homo sapiens) (Q9UQL6 whole entry): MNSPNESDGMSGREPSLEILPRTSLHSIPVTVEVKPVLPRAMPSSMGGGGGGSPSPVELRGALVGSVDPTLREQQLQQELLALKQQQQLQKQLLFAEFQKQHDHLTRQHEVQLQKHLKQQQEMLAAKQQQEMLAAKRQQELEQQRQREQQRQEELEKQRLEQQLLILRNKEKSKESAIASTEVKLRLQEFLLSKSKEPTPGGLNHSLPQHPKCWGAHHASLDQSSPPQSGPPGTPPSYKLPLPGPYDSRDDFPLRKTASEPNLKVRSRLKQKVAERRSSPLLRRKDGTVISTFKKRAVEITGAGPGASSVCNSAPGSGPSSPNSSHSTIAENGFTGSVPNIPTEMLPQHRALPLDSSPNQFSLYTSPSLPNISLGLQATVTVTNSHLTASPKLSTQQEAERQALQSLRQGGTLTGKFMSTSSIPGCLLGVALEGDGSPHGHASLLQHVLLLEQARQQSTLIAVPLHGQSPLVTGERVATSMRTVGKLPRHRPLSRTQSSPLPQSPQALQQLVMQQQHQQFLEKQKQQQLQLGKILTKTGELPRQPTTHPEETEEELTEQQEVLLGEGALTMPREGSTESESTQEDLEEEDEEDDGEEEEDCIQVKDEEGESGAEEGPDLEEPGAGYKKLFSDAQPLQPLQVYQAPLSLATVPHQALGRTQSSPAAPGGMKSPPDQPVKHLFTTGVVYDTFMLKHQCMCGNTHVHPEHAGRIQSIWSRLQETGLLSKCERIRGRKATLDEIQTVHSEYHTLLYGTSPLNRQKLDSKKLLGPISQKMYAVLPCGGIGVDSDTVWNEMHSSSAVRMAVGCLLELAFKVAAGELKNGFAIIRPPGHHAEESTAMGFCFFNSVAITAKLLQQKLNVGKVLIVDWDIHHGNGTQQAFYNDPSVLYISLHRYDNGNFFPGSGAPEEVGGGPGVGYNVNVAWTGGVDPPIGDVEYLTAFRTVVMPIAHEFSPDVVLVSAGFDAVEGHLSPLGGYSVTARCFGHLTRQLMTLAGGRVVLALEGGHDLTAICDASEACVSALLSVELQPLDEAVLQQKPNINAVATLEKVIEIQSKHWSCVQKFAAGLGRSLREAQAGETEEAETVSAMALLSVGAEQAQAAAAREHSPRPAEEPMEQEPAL
Sequence of Histone deacetylase 4 (Homo sapiens) (P56524 whole entry): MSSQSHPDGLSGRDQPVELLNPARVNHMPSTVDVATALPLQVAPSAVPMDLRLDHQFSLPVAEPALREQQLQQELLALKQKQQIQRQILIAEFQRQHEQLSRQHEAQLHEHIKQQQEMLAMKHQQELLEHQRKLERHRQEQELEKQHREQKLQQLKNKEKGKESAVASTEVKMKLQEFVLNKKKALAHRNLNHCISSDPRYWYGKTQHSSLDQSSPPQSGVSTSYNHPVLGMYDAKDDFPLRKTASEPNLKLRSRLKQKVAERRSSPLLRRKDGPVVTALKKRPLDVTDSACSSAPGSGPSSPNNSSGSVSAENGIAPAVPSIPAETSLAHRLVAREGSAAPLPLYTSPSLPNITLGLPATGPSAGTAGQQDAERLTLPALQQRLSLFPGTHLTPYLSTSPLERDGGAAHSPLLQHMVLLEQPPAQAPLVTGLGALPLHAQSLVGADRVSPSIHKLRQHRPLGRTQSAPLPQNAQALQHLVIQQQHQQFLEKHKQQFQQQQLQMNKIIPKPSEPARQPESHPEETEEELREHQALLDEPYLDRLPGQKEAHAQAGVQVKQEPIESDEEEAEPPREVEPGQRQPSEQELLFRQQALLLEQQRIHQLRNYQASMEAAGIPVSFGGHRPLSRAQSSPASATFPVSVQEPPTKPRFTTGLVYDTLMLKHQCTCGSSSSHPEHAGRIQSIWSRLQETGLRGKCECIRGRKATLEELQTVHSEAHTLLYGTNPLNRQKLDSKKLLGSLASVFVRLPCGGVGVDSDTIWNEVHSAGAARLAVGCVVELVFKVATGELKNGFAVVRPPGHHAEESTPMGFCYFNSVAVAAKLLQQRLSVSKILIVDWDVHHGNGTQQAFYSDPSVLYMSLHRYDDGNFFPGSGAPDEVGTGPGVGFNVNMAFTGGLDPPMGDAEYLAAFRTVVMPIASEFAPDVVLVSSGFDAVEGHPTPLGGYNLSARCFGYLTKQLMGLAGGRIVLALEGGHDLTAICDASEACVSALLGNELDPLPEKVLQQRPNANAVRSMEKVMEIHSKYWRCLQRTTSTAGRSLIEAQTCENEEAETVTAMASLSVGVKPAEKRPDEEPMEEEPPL

inhibition [1]: inactive
inhibition [2]: inactive
inhibition [3]: inactive
inhibition [4]: inactive
Compound: CCCCN(Cc1ccc(C(=O)NO)cc1)C(=O)CCCCn1cc(COc2cccc(Cc3cnc(NC(=O)CSc4nc(C)cc(C)n4)s3)c2)nn1
Activity (PC-3M-luc): Active
Activity (HGC-27): Active
Activity (MCF7): Active
Activity (W1 Ovarian cancer cell): Active
